In ChEMBL document CHEMBL4359873, “Benzothienoquinazolinones as new multi-target scaffolds: Dual inhibition of human Topoisomerase I and tubulin polymerization” (Eur J Med Chem, 2019) one finds IC50, OD and inhibition data, which are given here for nine compounds.

The source made the active and inactive calls. The calls are words filed in the database; no cut-off is given here.

Assay [1] concerns MCF-10A. The assay is described as follows: Cytotoxicity against human MCF10A cells assessed as reduction in cell viability after 72 hrs by MTT assay. Type of assay: cell-based. The procedure, abridged: (§1)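 Cells seeded, grown 24 h in full medium, then serum-starved 24 h before compound exposure. Six concentrations (0.1, 1, 10, 20, 40, 100 µM) tested in triplicate; MTT absorbance read at 570 nm; results as % of basal, IC50 calculated. Means ± standard deviations. MCF-7 in DMEM-F12 with 5% NCS, MDA-MB-231 with 5% FBS, MCF-10A with 5% horse serum plus hEGF, insulin, hydrocortisone, cholera enterotoxin; 37 °C, 5% CO2.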
For orientation: Tetrazolium dyes change colour on reduction, which living cells bring about.

The subject of assay [2] is MCF7. The assay is described as follows: Antiproliferative activity against ER-alpha positive human MCF7 cells assessed as reduction in cell viability after 72 hrs by MTT assay. In kind it is functional, cell-based. Conditions: MCF7, 72 h. The procedure, abridged:
as §1

The test system of assay [3] is MDA-MB-231. The assay is described as follows: Antiproliferative activity against triple negative human MDA-MB-231 cells assessed as reduction in cell viability after 72 hrs by MTT assay. In kind it is functional, cell-based. Particulars: MDA-MB-231, 72 h. The procedure, abridged:
as §1

In assay [4] the target is T1, Tubulin (Bos taurus) (UniProt Q6B856+Q862L2+Q862F3). The assay is described as follows: Inhibition of bovine tubulin at 10 uM assessed as tubulin heterodimers assembly to form microtubule by measuring OD at 350nm in presence of GTP measured every 30 secs for 90 mins by turbidimetric assay. In kind it is protein assay. The essentials:
(§2)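 Kit-based assay: 60 µM tubulin in 1x PB-GTP with compound at 10 µM final (DMSO vehicle control), 37 °C, 10 s shaking before each reading. Turbidity read at 350 nm every 30 s for 90 min. Paclitaxel and Vinblastine at 10 µM final as stabilizing and destabilizing references.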

Assay [5] concerns the target DNA topoisomerase 2-alpha (Homo sapiens) (UniProt P11388). Put plainly: Inhibition of human topoisomerase 2 mediated decatenation up to 100 uM using kinetoplast DNA as susbtrate after 1 hr by ethidium bromide staining based agarose gel electrophoresis.
For assay [6] the target is unchanged. Put plainly: Inhibition of human topoisomerase 2 mediated decatenation at 50 uM using kinetoplast DNA as susbtrate after 1 hr by ethidium bromide staining based agarose gel electrophoresis. The essentials:
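Decatenation in 20 µL with 0.2 µg kinetoplast DNA and 3 units hTopo II; compounds at 50 µM, 1 h at 37 °C.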

In assay [7] the target is T1, Tubulin (Bos taurus). Put plainly: Inhibition of bovine tubulin assessed as decrease in tubulin polymerization gradually followed by steady state decrease measured after 30 mins by turbidimetric assay. In kind it is protein assay. The procedure, abridged:
as §2

In assay [8] the target is T2, DNA topoisomerase 1 (Homo sapiens) (UniProt P11387).
T2 sequence (whole entry): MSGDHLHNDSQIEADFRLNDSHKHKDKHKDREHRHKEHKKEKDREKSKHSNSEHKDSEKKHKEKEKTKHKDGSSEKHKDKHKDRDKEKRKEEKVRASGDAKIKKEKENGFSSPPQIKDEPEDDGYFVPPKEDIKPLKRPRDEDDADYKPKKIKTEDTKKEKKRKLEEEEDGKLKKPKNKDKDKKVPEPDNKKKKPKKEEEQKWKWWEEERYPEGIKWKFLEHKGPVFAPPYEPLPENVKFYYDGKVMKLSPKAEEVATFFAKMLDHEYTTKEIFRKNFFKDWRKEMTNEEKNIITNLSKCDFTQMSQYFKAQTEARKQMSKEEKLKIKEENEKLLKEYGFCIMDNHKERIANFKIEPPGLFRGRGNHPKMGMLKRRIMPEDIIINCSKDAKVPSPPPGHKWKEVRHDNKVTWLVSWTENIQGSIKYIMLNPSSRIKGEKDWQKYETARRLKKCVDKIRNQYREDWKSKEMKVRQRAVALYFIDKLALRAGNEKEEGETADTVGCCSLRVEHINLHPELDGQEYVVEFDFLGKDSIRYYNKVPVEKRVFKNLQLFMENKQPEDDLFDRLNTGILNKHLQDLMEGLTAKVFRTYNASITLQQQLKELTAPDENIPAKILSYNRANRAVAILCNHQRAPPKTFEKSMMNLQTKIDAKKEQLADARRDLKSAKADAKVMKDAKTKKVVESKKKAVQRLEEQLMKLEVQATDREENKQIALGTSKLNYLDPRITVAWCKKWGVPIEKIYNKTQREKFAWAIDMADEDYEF
The assay is described as follows: Inhibition of recombinant human topoisomerase 1 mediated DNA relaxation assessed as uncleaved plasmid DNA at 50 uM using supercoiled pHOT1 plasmid as substrate after 1 hr by ethidium bromide staining based agarose gel electrophoresis. The essentials: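 Relaxation in 20 µL: 0.25 µg supercoiled pHOT1 in TE buffer, 2 units recombinant hTopo I, compound at 50 µM final, 1 h at 37 °C. Run on 1% agarose in 1x TAE without EB, then stained 30 min with EB (0.5 µg/mL), washed 15 min in water, viewed under UV. Three repeats.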

For assay [9], the target named is T1, Tubulin (Bos taurus). Put plainly: Inhibition of bovine tubulin assessed as decrease in tubulin polymerization gradually followed by steady state decrease measured after 15 mins by turbidimetric assay. In kind it is protein assay. The procedure, abridged:
as §2

Sequence of DNA topoisomerase 2-alpha (Homo sapiens) (P11388 whole entry): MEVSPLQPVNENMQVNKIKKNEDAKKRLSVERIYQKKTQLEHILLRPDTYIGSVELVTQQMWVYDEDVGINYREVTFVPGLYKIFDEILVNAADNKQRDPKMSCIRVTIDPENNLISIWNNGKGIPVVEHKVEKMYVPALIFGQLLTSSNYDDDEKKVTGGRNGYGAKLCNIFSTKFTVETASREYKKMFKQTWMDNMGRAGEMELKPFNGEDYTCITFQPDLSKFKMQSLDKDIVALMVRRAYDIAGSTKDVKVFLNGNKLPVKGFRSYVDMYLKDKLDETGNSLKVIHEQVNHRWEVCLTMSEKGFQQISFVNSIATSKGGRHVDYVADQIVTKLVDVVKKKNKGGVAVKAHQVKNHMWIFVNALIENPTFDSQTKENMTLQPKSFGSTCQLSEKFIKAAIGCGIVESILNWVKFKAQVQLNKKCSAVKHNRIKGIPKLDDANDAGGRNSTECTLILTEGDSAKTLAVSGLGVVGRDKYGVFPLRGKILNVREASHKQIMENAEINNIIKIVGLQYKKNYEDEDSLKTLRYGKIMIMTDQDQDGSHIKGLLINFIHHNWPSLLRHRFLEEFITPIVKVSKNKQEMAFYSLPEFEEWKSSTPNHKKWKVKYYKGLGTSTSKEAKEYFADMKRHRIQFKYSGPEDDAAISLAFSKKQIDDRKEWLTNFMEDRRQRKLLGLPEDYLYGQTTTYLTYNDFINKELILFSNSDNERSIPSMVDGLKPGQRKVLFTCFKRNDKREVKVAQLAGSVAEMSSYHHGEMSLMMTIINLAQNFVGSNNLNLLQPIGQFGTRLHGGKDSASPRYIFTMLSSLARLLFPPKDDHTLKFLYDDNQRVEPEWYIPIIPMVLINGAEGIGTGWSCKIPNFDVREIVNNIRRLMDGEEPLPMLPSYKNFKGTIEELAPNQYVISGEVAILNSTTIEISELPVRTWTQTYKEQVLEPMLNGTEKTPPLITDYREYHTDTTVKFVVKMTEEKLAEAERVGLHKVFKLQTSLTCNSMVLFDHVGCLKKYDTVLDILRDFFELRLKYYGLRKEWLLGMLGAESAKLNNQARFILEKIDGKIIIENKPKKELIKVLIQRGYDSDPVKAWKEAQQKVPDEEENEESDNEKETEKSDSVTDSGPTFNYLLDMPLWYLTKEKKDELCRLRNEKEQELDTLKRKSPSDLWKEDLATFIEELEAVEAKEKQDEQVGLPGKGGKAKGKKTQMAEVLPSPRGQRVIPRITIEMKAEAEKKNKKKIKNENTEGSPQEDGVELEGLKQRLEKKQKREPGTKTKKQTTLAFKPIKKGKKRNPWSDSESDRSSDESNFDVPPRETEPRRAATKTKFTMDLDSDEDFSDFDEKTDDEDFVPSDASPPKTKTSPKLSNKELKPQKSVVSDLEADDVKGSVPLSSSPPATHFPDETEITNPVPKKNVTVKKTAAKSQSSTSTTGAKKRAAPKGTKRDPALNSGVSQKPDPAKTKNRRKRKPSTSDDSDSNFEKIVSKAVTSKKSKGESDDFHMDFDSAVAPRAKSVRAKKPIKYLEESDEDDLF

Take `O=c1[nH]c(NC2CCCC2)nc2ccc3c4ccccc4sc3c12`: the IC50 in assay [1] is more than 100 µM; in [2], 45.6 µM; in assay [3], 5.59 µM.

With `CCCCNc1nc2ccc3c4ccccc4sc3c2c(=O)[nH]1`, the IC50 in assay [1] is more than 100 µM; in [2] it was 74.5 µM; in assay [3], 38.9 µM.

In the case of `CCCCCN(CCCCC)c1nc2ccc3c4ccccc4sc3c2c(=O)[nH]1`, the results for the IC50 in [1], in assay [2] and in assay [3] were more than 100 µM, 75.2 µM and 42.4 µM, respectively.

`CCCN(CCC)c1nc2ccc3c4ccccc4sc3c2c(=O)[nH]1`: the values for the IC50 in assay [1], in [2] and in assay [3] were more than 100 µM, 42 µM and 4.69 µM, respectively. Besides, the OD in [4] was determined as 0.26. In addition, the inhibition result in assay [5] and in assay [6] was “inactive” in each case. Besides, the inhibition result in assay [7] is “Active”.

For `CC[C@]1(O)C[C@@H]2CN(CCc3c([nH]c4ccccc34)[C@@](C(=O)OC)(c3cc4c(cc3OC)N(C)[C@H]3[C@@](O)(C(=O)OC)[C@H](OC(C)=O)[C@]5(CC)C=CCN6CC[C@]43[C@@H]65)C2)C1` [VINBLASTINE], the IC50 in assay [1] amounted to 25.9 µM; in [2], 15 µM. For the same compound, in assay [4], the OD stood at 0.2.

On to `CCCNc1nc2ccc3c4ccccc4sc3c2c(=O)[nH]1`, for which the inhibition result in assay [8] and in assay [9] was “Active” each time. In addition, the IC50 in assay [1] was more than 100 µM; in assay [2] it was 40.7 µM; in assay [3], 3.88 µM. Besides, the OD in assay [4] came out at 0.24. Further, the inhibition result in assay [5] and in assay [6] was “inactive” in each case.

Take `O=c1[nH]c(N2CCOCC2)nc2ccc3c4ccccc4sc3c12`: the IC50 in assay [1] is more than 100 µM; in assay [2], 21.2 µM; in assay [3], 9.43 µM.

With `CC(=O)O[C@H]1C(=O)[C@@]2(C)[C@H]([C@H](OC(=O)c3ccccc3)[C@]3(O)C[C@H](OC(=O)[C@H](O)[C@@H](NC(=O)c4ccccc4)c4ccccc4)C(C)=C1C3(C)C)[C@]1(OC(C)=O)CO[C@@H]1C[C@@H]2O`, the OD in assay [4] amounted to 0.52.

Take `Cc1c2ccncc2c(C)c2c1[nH]c1ccccc12` [ELLIPTECINE]: in assay [8], the inhibition entry is “Active”. Moreover, the IC50 in assay [1] stood at 1.2 µM; in assay [3], 1.85 µM.

One may read the IC50 as the point on the concentration scale where inhibition reaches its midpoint.
